Results taken from publication PMC3938282 (Journal of the American Chemical Society, 2013).

Assays:
EphA4-WT = EphA4-WT (Homo sapiens, UniProt P54764); assay: EphA4 auto-phosphorylation in transfected HEK-293T cells; type: cell-based
Pkd1-WT [1] = target: T1, Pkd1-WT (Homo sapiens, UniProt Q15139); conditions: cited from earlier work
EphA4-AS1 = assay: EphA4 auto-phosphorylation in transfected HEK-293T cells; type: cell-based
308 human kinases [2] = conditions: cited from earlier work; for share of all protein kinases targeted (same metric, more than 80% inhibition): 500 nM
Kif5b-Ret-WT = Kif5b-Ret-WT (Homo sapiens, UniProt P07949+P33176); conditions: cited from earlier work
Src-AS1 (Gly gatekeeper) = Src-AS1 (Gly gatekeeper) (Gallus gallus, UniProt P00523, T338G); assay: in vitro kinase inhibition, seven-point dose-response; type: biochemical
v-Src-AS1 = assay: inhibition of tyrosine phosphorylation in stably transfected 3T3 cells; type: cell-based, mouse
Pkd2 = Pkd2 (Homo sapiens, UniProt Q9BZL6); assay: in vitro IC50 against PP-sensitive WT kinases; type: biochemical; conditions: read-out: IC50 Pkd2; mean ± SEM
Outline: (§1)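 In vitro kinase inhibition. IC50 derived from a seven-point dose-response of test compound; values reported as mean with standard error of the mean.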

Ptk6 = Ptk6 (Homo sapiens, UniProt Q13882); assay: in vitro IC50 against PP-sensitive WT kinases; type: biochemical; conditions: read-out: IC50 Ptk6; mean ± SEM
Outline: as §1

EphA1 = EphA1 (Homo sapiens, UniProt P21709); assay: in vitro IC50 against PP-sensitive WT kinases; type: biochemical; conditions: read-out: IC50 EphA1; mean ± SEM
Outline: as §1

Ack = Ack (Homo sapiens, UniProt Q07912); assay: in vitro IC50 against PP-sensitive WT kinases; type: biochemical; conditions: read-out: IC50 Ack; mean ± SEM
Outline: as §1

308 human kinases [3] = assay: kinase panel inhibition profiling; type: biochemical; conditions: 1 µM
Outline: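 Single-point profiling of 308 human kinases: fraction of each kinase's activity inhibited by test compound at 1µM.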

CK1ε = CK1ε (Homo sapiens, UniProt P49674); assay: in vitro IC50 against PP-sensitive WT kinases; type: biochemical; conditions: read-out: IC50 CK1ε; mean ± SEM
Outline: as §1

Src-WT = Src-WT (Gallus gallus, UniProt P00523); assay: in vitro kinase inhibition, seven-point dose-response; type: biochemical
CKδ = CKδ (Homo sapiens, UniProt P48730); assay: in vitro IC50 against PP-sensitive WT kinases; type: biochemical; conditions: read-out: IC50 CKδ; mean ± SEM
Outline: as §1

Pkd1-AS1 = assay: Pkd auto-phosphorylation at S916 in transfected HEK-293T cells; type: cell-based; conditions: 625nM - 10µM
Outline: (§2)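 HEK-293T cells transiently transfected with Pkd1-WT or Pkd1-AS1. Cells treated with test compound across 625nM - 10µM, then assessed for Pkd auto-phosphorylation at S916.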

Pkd1 = Pkd1 (Homo sapiens, UniProt Q15139); assay: in vitro IC50 against PP-sensitive WT kinases; type: biochemical; conditions: read-out: IC50 Pkd1; mean ± SEM
Outline: as §1

Kif5b-Ret-AS2 = Kif5b-Ret-AS2 (Homo sapiens, UniProt P07949+P33176, V804A); assay: Ret auto-phosphorylation at Y905 in 3T3 mouse cells; type: cell-based
Outline: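 Mouse 3T3 cells expressing Kif5b-Ret-AS2 or Kif5b-Ret-WT were exposed to test compound at 10µM, 3.3µM and 1.1µM. Read-out was Ret auto-phosphorylation at Y905.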

Pkd1-AS2 = Pkd1-AS2 inhibition in cells; type: cell-based
Src-AS2 (Ala gatekeeper) = Src-AS2 (Ala gatekeeper) (Gallus gallus, UniProt P00523, T338A); assay: in vitro kinase inhibition, seven-point dose-response; type: biochemical
v-Src-WT = assay: inhibition of tyrosine phosphorylation in stably transfected 3T3 cells; type: cell-based, mouse
Pkd1-WT [4] = target: T1, Pkd1-WT; assay: Pkd auto-phosphorylation at S916 in transfected HEK-293T cells; type: cell-based; conditions: 625nM - 10µM
Outline: as §2

Ret = Ret (Homo sapiens, UniProt P07949); assay: in vitro IC50 against PP-sensitive WT kinases; type: biochemical; conditions: read-out: IC50 Ret; mean ± SEM
Outline: as §1

[5] = N12-butylamine derivative of the C7-iso-butyl staralog

T1 sequence (Q15139 whole entry): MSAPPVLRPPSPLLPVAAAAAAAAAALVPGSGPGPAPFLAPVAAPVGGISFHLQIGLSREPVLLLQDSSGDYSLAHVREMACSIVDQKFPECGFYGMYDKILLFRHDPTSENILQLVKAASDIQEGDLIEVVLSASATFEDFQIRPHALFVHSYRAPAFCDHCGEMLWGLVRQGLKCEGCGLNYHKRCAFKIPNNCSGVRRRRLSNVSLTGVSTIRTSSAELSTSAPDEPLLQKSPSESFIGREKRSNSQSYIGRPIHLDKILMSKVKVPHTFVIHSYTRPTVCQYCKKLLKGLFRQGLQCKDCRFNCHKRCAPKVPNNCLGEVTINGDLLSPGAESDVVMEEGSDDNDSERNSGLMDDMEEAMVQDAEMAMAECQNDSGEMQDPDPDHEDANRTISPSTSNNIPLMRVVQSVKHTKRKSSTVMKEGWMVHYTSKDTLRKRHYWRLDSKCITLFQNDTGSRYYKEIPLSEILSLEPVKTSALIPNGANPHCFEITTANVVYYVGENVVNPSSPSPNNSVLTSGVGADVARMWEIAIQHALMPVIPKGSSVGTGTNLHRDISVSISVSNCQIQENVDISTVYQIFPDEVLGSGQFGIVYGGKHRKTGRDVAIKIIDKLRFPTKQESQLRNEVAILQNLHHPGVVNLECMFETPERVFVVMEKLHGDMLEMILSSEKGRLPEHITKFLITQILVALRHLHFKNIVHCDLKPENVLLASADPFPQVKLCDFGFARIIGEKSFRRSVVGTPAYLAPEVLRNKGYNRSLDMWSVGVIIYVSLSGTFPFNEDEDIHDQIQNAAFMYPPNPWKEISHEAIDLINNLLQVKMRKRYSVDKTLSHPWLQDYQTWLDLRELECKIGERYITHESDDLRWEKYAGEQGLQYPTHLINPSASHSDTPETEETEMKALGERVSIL
Chain of CK1ε (P49674 whole entry): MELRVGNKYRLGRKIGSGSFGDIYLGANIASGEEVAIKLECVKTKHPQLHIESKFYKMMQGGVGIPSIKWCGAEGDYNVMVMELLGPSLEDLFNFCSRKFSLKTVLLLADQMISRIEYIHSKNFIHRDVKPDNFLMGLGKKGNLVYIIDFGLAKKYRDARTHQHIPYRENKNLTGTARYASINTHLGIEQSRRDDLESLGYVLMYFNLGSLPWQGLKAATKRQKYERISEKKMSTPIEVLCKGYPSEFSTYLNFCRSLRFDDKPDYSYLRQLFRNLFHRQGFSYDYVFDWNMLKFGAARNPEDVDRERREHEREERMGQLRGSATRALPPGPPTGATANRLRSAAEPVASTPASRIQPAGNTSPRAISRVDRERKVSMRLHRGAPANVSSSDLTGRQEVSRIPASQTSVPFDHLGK
Chain of Kif5b-Ret-WT (P07949 713-1063 limits assumed, one chain of several): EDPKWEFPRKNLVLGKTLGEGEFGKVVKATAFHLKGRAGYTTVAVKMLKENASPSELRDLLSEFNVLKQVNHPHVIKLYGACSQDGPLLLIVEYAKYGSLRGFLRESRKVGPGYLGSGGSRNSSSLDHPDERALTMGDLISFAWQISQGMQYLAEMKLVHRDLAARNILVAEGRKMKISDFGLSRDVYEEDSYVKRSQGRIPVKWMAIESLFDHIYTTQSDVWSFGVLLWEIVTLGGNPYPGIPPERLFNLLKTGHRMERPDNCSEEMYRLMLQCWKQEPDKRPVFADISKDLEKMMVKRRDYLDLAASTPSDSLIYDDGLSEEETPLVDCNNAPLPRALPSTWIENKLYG
Chain of EphA1 (P21709 26-976): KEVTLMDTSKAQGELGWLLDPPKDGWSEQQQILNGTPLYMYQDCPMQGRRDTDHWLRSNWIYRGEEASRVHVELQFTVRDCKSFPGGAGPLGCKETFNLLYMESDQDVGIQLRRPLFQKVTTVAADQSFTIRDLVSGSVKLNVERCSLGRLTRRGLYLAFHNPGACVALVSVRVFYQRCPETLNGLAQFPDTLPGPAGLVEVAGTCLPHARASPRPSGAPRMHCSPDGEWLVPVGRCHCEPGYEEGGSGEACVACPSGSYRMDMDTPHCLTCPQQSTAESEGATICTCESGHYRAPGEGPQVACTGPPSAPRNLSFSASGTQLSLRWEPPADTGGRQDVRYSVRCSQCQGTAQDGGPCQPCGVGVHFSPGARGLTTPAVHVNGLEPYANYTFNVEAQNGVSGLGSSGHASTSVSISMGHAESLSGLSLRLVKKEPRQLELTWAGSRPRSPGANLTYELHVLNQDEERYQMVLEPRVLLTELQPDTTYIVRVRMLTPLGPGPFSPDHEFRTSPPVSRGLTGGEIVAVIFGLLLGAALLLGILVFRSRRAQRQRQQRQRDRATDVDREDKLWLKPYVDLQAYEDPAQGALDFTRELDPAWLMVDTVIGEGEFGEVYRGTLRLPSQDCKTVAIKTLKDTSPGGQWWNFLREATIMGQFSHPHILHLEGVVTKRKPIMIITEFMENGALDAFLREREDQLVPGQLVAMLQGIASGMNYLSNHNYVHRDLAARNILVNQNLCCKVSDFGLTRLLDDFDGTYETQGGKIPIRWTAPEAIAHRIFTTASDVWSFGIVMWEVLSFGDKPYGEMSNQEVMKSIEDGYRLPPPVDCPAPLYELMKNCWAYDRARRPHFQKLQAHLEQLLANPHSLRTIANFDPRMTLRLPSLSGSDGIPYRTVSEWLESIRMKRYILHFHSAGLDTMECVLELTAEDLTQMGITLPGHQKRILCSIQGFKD
Chain of CKδ (P48730 whole entry): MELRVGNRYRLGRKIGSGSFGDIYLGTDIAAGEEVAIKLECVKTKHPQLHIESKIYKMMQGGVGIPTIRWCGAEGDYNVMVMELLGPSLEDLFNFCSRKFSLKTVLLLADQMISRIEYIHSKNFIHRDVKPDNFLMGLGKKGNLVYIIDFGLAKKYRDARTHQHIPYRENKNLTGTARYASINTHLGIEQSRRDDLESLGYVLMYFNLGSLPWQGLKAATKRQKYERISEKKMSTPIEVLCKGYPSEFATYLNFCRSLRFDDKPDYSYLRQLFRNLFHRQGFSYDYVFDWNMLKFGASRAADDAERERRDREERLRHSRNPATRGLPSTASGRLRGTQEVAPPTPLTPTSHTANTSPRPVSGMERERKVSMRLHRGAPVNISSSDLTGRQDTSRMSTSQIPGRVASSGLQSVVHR
Chain of Ret (P07949 29-1114): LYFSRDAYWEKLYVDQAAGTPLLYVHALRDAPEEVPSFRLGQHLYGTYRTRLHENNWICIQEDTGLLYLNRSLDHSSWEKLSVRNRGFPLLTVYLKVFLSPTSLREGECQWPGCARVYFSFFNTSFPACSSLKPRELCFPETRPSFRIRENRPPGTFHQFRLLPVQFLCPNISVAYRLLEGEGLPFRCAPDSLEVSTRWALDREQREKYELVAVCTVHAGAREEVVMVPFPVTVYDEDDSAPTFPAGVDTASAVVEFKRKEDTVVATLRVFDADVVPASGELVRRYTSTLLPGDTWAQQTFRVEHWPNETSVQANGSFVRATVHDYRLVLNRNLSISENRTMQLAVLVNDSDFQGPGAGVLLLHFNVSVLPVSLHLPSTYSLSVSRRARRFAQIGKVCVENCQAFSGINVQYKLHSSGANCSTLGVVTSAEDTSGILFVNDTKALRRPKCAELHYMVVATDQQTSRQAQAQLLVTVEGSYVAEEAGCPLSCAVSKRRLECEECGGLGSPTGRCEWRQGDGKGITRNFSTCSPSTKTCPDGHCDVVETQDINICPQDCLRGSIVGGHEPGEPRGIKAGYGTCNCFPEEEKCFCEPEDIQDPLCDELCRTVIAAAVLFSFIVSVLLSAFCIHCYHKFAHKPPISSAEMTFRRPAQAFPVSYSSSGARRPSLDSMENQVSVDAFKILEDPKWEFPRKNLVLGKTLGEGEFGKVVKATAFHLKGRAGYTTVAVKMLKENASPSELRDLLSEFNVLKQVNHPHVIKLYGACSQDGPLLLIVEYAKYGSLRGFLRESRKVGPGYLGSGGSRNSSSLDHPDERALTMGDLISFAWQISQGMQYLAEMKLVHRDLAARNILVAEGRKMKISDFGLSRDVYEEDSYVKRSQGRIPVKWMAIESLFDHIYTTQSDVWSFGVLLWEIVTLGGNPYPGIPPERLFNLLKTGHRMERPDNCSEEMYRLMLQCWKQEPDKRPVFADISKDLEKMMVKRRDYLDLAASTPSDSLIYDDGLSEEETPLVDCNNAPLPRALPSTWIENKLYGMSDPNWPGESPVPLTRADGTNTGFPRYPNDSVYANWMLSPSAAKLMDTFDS
Chain of Kif5b-Ret-AS2 (P07949 713-1063 V804A limits assumed, one chain of several): as the sequence (P07949 713-1063 limits assumed, one chain of several) above, with V92A counted along it
Chain of Ptk6 (Q13882 whole entry): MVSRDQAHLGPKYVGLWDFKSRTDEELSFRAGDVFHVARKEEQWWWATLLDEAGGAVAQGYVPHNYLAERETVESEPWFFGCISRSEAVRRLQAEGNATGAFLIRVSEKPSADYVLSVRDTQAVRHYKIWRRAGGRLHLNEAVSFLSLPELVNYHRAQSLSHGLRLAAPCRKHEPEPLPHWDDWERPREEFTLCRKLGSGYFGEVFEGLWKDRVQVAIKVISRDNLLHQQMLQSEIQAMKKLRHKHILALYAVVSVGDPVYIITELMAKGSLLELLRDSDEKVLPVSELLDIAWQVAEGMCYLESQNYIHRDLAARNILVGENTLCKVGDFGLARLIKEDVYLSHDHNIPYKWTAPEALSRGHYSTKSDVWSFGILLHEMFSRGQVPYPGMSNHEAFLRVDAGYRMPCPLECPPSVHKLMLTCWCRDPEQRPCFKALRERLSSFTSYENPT
Chain of Pkd1 (Q15139 whole entry): as the sequence (Q15139 whole entry) above

In the case of `CC(C)(C)n1nc(-c2cccc3ccccc23)c2c(N)ncnc21` [Star 1NA-PP1, 1NA-PP1], the “concentrations at which EphA4-WT activity is inhibited” value (EphA4-WT) is given as no less than 2.5 µM, the “inhibition of Pkd1 WT kinase (in words)” value (Pkd1-WT [1]) is given as “weakly inhibited at higher drug concentrations” and the “inhibition of EphA4-AS1 allele” value (EphA4-AS1; at ≥2.5µM) is given as “greater than 90%”. For the same molecule, the “share of kinases inhibited by more than 80%” value (308 human kinases [2]) was 4.5% and the “inhibition of Ret WT kinase (in words)” value (Kif5b-Ret-WT) was “weakly inhibited at higher drug concentrations”.

For `CC(C)(C)n1nc(Cc2cccc3ccccc23)c2c(N)ncnc21` [Star 1NM-PP1, 1NM-PP1], the “share of kinases inhibited by more than 80%” value (308 human kinases [2]) is given as 1.2%.

For `CC(C)C[C@@H]1NC(=O)c2c1c1c3ccccc3[nH]c1c1[nH]c3ccccc3c21` [Star 1], the “activity/potency towards Src-AS1 (in words)” value (Src-AS1 (Gly gatekeeper)) was “most potent”, the “concentration giving robust inhibition of v-Src-AS1 mediated phosphorylation” value (v-Src-AS1) was “below 1 µM” and the “relative potency against v-Src-AS1 in cells (in words)” value (v-Src-AS1) was “weakest”.

For `Cc1cccc(Cc2nn(C(C)(C)C)c3ncnc(N)c23)c1` [Star 3MB-PP1, 3MB-PP1], the “share of kinases inhibited by more than 80%” value (308 human kinases [2]) is listed as 1.2%.

In the case of `CC(C)C[C@@H]1NC(=O)c2c1c1c3ccccc3n(CCCCN)c1c1[nH]c3ccccc3c21` [Star 12], the IC50 (Pkd2) is reported as greater than 5 µM, the IC50 (Ptk6) is reported as greater than 5 µM and the IC50 (EphA1) is reported as greater than 5 µM. The IC50 (Ack) was 1300 nM, the “highest inhibition of any single kinase in the panel” value (308 human kinases [3]) was no more than 80% and the IC50 (CK1ε) was greater than 5 µM. For the same molecule, the IC50 (Src-WT; read-out: IC50 toward Src-WT) was greater than 5 µM, the IC50 (CKδ) was greater than 5 µM and the “activity towards Pkd1-AS1 (in words)” value (Pkd1-AS1) was “potent Pkd-AS1 inhibitors”. For the same molecule, the IC50 (Pkd1) was 3.3 µM, the “improvement in potency toward Src-AS1” value (Src-AS1 (Gly gatekeeper); [5]) was “~ ten-fold” and the “inhibition of Ret-AS2 autophosphorylation (in words)” value (Kif5b-Ret-AS2) was “capable of inhibiting”. For the same molecule, the “activity towards Pkd1-AS2 (in words)” value (Pkd1-AS2) was “did not show activity”, the “activity towards EphA4-AS1 (in words)” value (EphA4-AS1) was “exhibited activity” and the “improvement in potency toward Src-AS2” value (Src-AS2 (Ala gatekeeper); [5]) was “~ ten-fold”. For the same molecule, the “concentration giving robust inhibition of v-Src-AS1 mediated phosphorylation” value (v-Src-AS1) was “below 1 µM”, the “relative potency against v-Src-AS1 in cells (in words)” value (v-Src-AS1) was “most potent inhibitor” and the “effect on v-Src-WT-mediated phosphorylation (in words)” value (v-Src-WT) was “little effect”. For the same molecule, the “effect on Pkd1-WT activity (in words)” value (Pkd1-WT [4]) was “do not affect Pkd1-WT activity” and the IC50 (Ret) was greater than 5 µM.

In the case of `COC(=O)[C@@]1(O)C[C@H]2O[C@]1(C)n1c3ccccc3c3c4c(c5c6ccccc6n2c5c31)C(=O)NC4` [Star K252a, K252a], the “share of all protein kinases targeted (same metric, more than 80% inhibition)” value (308 human kinases [2]) is given as 49%.

For `O=C1NCc2c1c1c3ccccc3[nH]c1c1[nH]c3ccccc3c21` [Star K252c, K252c, reference compound], the “activity towards Src-WT (in words)” value (Src-WT) was “complete loss of activity”, the “activity/potency towards Src-AS1 (in words)” value (Src-AS1 (Gly gatekeeper)) was “complete loss of activity” and the “activity towards Src-AS2 (in words)” value (Src-AS2 (Ala gatekeeper)) was “complete loss of activity”.

In the case of `CN[C@@H]1C[C@H]2O[C@@](C)([C@@H]1OC)n1c3ccccc3c3c4c(c5c6ccccc6n2c5c31)C(=O)NC4` [staurosporine], the “share of all protein kinases targeted (same metric, more than 80% inhibition)” value (308 human kinases [2]) is listed as 72% and the “share of protein kinases potently targeted” value (308 human kinases [2]) is listed as ~ 80%.
